Measured values published in ChEMBL document CHEMBL1154830, “A beta-carboline alkaloid from the Papua New Guinea marine sponge hyrtios reticulatus” (J Nat Prod, 2010).
In brackets after ≈: the same amount, converted by molar mass. Activity calls are given as the source filed them. The rule behind the calls is not given here.

Key:
HeLa [1] = experiment: Cytotoxicity against human HeLa cells assessed as nuclear blebbing at 230 uM after 24 hrs by hoechst 33342 staining method; type: functional, cell-based
Summary of the method: (§1)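 HeLa cells plated at 1500 cells/well and held overnight at 37 °C, 5% CO2, then compound pinned in. After 24 h, fixed in 4% formaldehyde for 20 min, permeabilized with 0.5% Triton X-100 in PBS for 10 min and blocked. Actin stained with rhodamine-phalloidin for 20 min and DNA with Hoechst 33342.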

MCF7 = experiment: Cytotoxic activity against human MCF7 cells after 96 hrs by luminescent cell viability assay; type: functional, cell-based; settings: MCF7, 96 h
UACC-257 = experiment: Cytotoxic activity against human UACC257 cells after 96 hrs by luminescent cell viability assay; type: functional, cell-based; settings: UACC-257, 96 h
HeLa [2] = experiment: Cytotoxicity against human HeLa cells at 230 uM after 24 hrs; type: functional; summary of the method: as §1
U-937 = experiment: Cytotoxic activity against human U937 cells after 96 hrs by luminescent cell viability assay; type: functional, cell-based; settings: U-937, 96 h
HeLa [3] = experiment: Cytotoxicity against human HeLa cells assessed as disruption of cytoskeleton at 230 uM after 24 hrs by rhodamine-phalloidin staining method; type: functional, cell-based; summary of the method: as §1
HCC 2998 = experiment: Cytotoxic activity against human HCC2998 cells after 96 hrs by luminescent cell viability assay; type: functional, cell-based; settings: HCC 2998, 96 h
SR = experiment: Cytotoxic activity against human SR cells after 96 hrs by luminescent cell viability assay; type: functional, cell-based
SF-539 = experiment: Cytotoxic activity against human SF539 cells after 96 hrs by luminescent cell viability assay; type: functional, cell-based; settings: SF-539, 96 h
OVCAR-5 = experiment: Cytotoxic activity against human OVCAR5 cells after 96 hrs by luminescent cell viability assay; type: functional, cell-based; settings: OVCAR-5, 96 h
MDA-MB-435 = experiment: Cytotoxic activity against human MDA-MB-435 cells after 96 hrs by luminescent cell viability assay; type: functional, cell-based; settings: MDA-MB-435, 96 h
BT-549 = experiment: Cytotoxic activity against human BT549 cells after 96 hrs by luminescent cell viability assay; type: functional, cell-based; settings: BT-549, 96 h
Summary of the method: (§2)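 Cells in 96-well plates grown without compound or with continuous exposure to 1.5–50,000 nM test compound for 96 h. Growth read by CellTiter-Glo luminescence. IC50 is the concentration giving 50% growth inhibition relative to untreated cells. Two separate replicate experiments.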

DU-145 = experiment: Cytotoxic activity against human DU145 cells after 96 hrs by luminescent cell viability assay; type: functional, cell-based; settings: DU-145, 96 h; summary of the method: as §2
[4] = Cytotoxic activity against human H522-T1 cells after 96 hrs by luminescent cell viability assay; type: functional, cell-based; settings: H522-T1, 96 h
HT-29 = experiment: Cytotoxic activity against human HT-29 cells after 96 hrs by luminescent cell viability assay; type: functional, cell-based; settings: HT-29, 96 h; summary of the method: as §2
NCI-H460 = experiment: Cytotoxic activity against human H460 cells after 96 hrs by luminescent cell viability assay; type: functional, cell-based; settings: NCI-H460, 96 h; summary of the method: as §2

O=C(O)c1cc2c([nH]c3ccc(O)cc32)c(C(=O)c2c[nH]cn2)n1 [HYRTIOCARBOLIN]
Activity (HeLa [1]): Active
IC50 (MCF7): > 50 µg/mL
IC50 (UACC-257): > 50 µg/mL
inhibition at 230 µM (HeLa [2]): 57%
IC50 (U-937): 1.5 µg/mL (≈ 4.65 µM)
Activity (HeLa [3]): Active
IC50 (HCC 2998): > 50 µg/mL
IC50 (SR): > 50 µg/mL
IC50 (SF-539): > 50 µg/mL
IC50 (OVCAR-5): > 50 µg/mL
IC50 (MDA-MB-435): 3 µg/mL (≈ 9.31 µM)
IC50 (BT-549): 45 µg/mL (≈ 140 µM)
IC50 (DU-145): 34 µg/mL (≈ 105 µM)
IC50 [4]: 1.2 µg/mL (≈ 3.72 µM)
IC50 (HT-29): > 50 µg/mL
IC50 (NCI-H460): 17 µg/mL (≈ 52.7 µM)
